Experimental findings from ChEMBL document CHEMBL1955795, “Efficient synthesis and biological evaluation of proximicins A, B and C” (Bioorg Med Chem, 2012) are described below.

The subject of test [1] is Jurkat. The test can be described thus: Induction of apoptosis in human Jurkat 16 cells assessed as DNA fragments release from apoptotic nuclei at 50 ug/ml after 48 hrs by propidium iodide based flow cytometry analysis. Type of test: functional, cell-based. Put shortly: (§1)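 Cells grown in RPMI with 10% FCS and penicillin/streptomycin at 37 °C, 5% CO2. Plated in duplicate and treated 48 h with increasing concentrations. DNA released from apoptotic nuclei stained with propidium iodide. Percentage DNA fragmentation quantified by flow cytometry.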
In general terms: A flow cytometer gives signals particle by particle.

In test [2] the test system is L1236. The test can be described thus: Induction of apoptosis in human L1236 cells assessed as DNA fragments release from apoptotic nuclei at 50 ug/ml after 48 hrs by propidium iodide based flow cytometry analysis. Type of test: functional, cell-based. Put shortly: as §1
Test [3] in a line: Cytotoxicity against human U87MG cells after 48 hrs by MTT assay. Format: functional, cell-based, U-87MG ATCC. The conditions noted are these: U-87 MG. The procedure, abridged: (§2)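 U-87 MG cells in MEM and MDA-MB-231 cells in DMEM, each with 10% FBS, L-glutamine, non-essential amino acids and sodium pyruvate, kept at 5% CO2. Log-phase cells exposed to increasing drug concentrations for 24 h, then grown in fresh medium for a further 48 h. MTT added for 4 h, formazan dissolved in DMSO, absorbance read. Viability normalised to untreated wells after subtracting Triton-treated wells. IC50 derived.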
(In general: Tetrazolium dyes change colour on reduction, which living cells bring about.)

A further test deals with MDA-MB-231. The test is described as follows: Cytotoxicity against human MDA-MB-231 cells after 48 hrs by MTT assay. Format: functional, cell-based. To be noted: MDA-MB-231, 48 h. Put shortly: as §2
Test [4] relates to Staphylococcus aureus. The test is described as follows: Antimicrobial activity against Staphylococcus aureus […] after 24 hrs by MTT assay. Type of test: functional. The procedure, abridged: (§3)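 Broth microdilution MIC in cation-adjusted Mueller-Hinton broth adjusted to 20 mg/L Ca²⁺ and 10 mg/L Mg²⁺. Strains grown on nutrient agar 24 h at 37 °C before testing. Inoculum of 5 × 10⁵ cfu prepared in normal saline against a 0.5 McFarland standard, added to wells and incubated at 37 °C. MTT (5 mg/mL methanolic solution) added for 20 min. Yellow-to-dark-blue colour change indicated growth. MIC = lowest concentration with no growth.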

The subject of test [5] is Staphylococcus aureus. The test is described as follows: Antimicrobial activity against epidemic methicillin-resistant Staphylococcus aureus 16 after 24 hrs by MTT assay. The conditions noted are these: Staphylococcus aureus, 16, 24 h. Type of test: functional. The procedure, abridged:
as §3

Test [6] has as its system Staphylococcus aureus. The test is described as follows: Antimicrobial activity against Staphylococcus aureus SA 1199B over-expressing NorA MDR efflux pump after 24 hrs by MTT assay. Type of test: functional. Put shortly:
as §3

For test [7], the system named is Staphylococcus aureus. The test can be described thus: Antimicrobial activity against epidemic methicillin-resistant Staphylococcus aureus 15 after 24 hrs by MTT assay. Type of test: functional. The conditions noted are these: Staphylococcus aureus, 15, 24 h. Put shortly: as §3
The subject of another test is Enterococcus faecalis. The test can be described thus: Antimicrobial activity against Enterococcus faecalis NCTC 12697 after 24 hrs by MTT assay. Type of test: functional. The conditions noted are these: NCTC 12697, 24 h. The procedure, abridged:
(§4)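 Broth microdilution MIC in cation-adjusted Mueller-Hinton broth supplemented to 20 mg/L Ca2+ and 10 mg/L Mg2+. Strains grown on nutrient agar 24 h at 37 °C. Inoculum of 5 × 10⁵ cfu set in normal saline against a 0.5 McFarland standard. Plates incubated at 37 °C, then MTT (5 mg/mL methanolic, 20 µL) added for 20 min. MIC taken as the lowest concentration with no yellow-to-blue colour change.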

The subject of the next test is Escherichia coli. The test is described as follows: Antimicrobial activity against Escherichia coli NCTC 10418 after 24 hrs by MTT assay. Format: functional. To be noted: NCTC 10418, 24 h. The procedure, abridged:
as §4

Test [8] deals with Jurkat. The test is described as follows: Induction of apoptosis in human Jurkat 16 cells assessed as DNA fragments release from apoptotic nuclei at 20 ug/ml after 24 hrs by propidium iodide based flow cytometry analysis. Format: functional, cell-based. The procedure, abridged:
(§5)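 Cells grown in RPMI with 10% FCS and penicillin/streptomycin at 37 °C, 5% CO2. Treated 24 h at 20 µg/mL. Apoptotic DNA fragmentation measured as propidium iodide fluorescence by flow cytometry, reported as percentage of degraded DNA.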

The subject of test [9] is L1236. The test can be described thus: Induction of apoptosis in human L1236 cells assessed as DNA fragments release from apoptotic nuclei at 20 ug/ml after 24 hrs by propidium iodide based flow cytometry analysis. Format: functional, cell-based. Put shortly:
as §5

Test [10] relates to Jurkat. The test is described as follows: Induction of apoptosis in human Jurkat 16 cells assessed as DNA fragments release from apoptotic nuclei after 48 hrs by propidium iodide based flow cytometry analysis. Format: functional, cell-based. The procedure, abridged:
as §1

Each structure is given as a SMILES string. Values after ≈ are worked out from the molar mass of the structure shown. Active and inactive are the calls of the source. No cut-off for these calls is given here.

One may read the IC50 as the concentration that gives 50% inhibition. Lower therefore signals greater potency in that assay. Broadly, the MIC is the lowest concentration that inhibits growth of the organism. As to `COC(=O)Nc1coc(C(=O)Nc2coc(C(=O)NCCc3c[nH]c4ccccc34)c2)c1` [PROXIMICIN C], in the test on Jurkat [1], the outcome was Active. In addition, the outcome in the test on L1236 [2] was inactive. In addition, the IC50 in test [3] was determined as 12.7 mg/L (≈ 29.1 µM); in the test on MDA-MB-231, 11.4 mg/L (≈ 26.1 µM). Besides, the MIC was greater than 256 mg/L against Staphylococcus aureus [4]; greater than 256 mg/L with Staphylococcus aureus [5]; greater than 256 mg/L in the test with Staphylococcus aureus [6]; greater than 128 mg/L against Staphylococcus aureus [7]; greater than 128 mg/L against Enterococcus faecalis; greater than 128 mg/L against Escherichia coli.
As for `Cn1cc(NC(=O)c2cc(NC(=O)CNC(=N)N)cn2C)cc1C(=O)NCCC(=N)N` [NETROPSIN], the MIC against Staphylococcus aureus [4] came to 64 mg/L (≈ 149 µM); against Staphylococcus aureus [5], 128 mg/L (≈ 297 µM); with Staphylococcus aureus [6], 16 mg/L (≈ 37.2 µM).
`COC(=O)Nc1coc(C(=O)Nc2coc(C(=O)NCCc3ccc(O)cc3)c2)c1` [PROXIMICIN B]: the outcome with Jurkat [8] and in the test on L1236 [9] was Active. Also, the Activity result in the test on Jurkat [10] was “Dose-dependent effect”. Besides, the MIC in the test on Staphylococcus aureus [4] was 8 mg/L (≈ 19.4 µM); against Staphylococcus aureus [5] it was 8 mg/L (≈ 19.4 µM); against Staphylococcus aureus [6] it was 4 mg/L (≈ 9.68 µM); in the test on Staphylococcus aureus [7], 8 mg/L (≈ 19.4 µM); in the test on Enterococcus faecalis, 4 mg/L (≈ 9.68 µM); in the test with Escherichia coli, greater than 128 mg/L.
On to `CN(C)[C@@H]1C(O)=C(C(N)=O)C(=O)[C@@]2(O)C(O)=C3C(=O)c4c(O)cccc4[C@@](C)(O)[C@H]3C[C@@H]12` [TETRACYCLINE], for which the MIC against Staphylococcus aureus [4] is 0.5 mg/L (≈ 1.13 µM); in the test with Staphylococcus aureus [5] it was 0.5 mg/L (≈ 1.13 µM); with Staphylococcus aureus [6], 0.25 mg/L (≈ 0.563 µM); against Staphylococcus aureus [7] it was 0.12 mg/L (≈ 0.27 µM); with Enterococcus faecalis, 4 mg/L (≈ 9 µM); with Escherichia coli, 0.12 mg/L (≈ 0.27 µM).
